Source: ChEMBL document CHEMBL3244133, “Synthesis and biological activities of some uronic acids, uronates, uronamides, and urononitriles of pyrimidine nucleosides” (J Med Chem, 1978)
The source made the active and inactive calls. The rule behind the calls is not given here.

How the values were obtained:
[1] = Dissociation constant, pKa of the compound; assay type: physicochemical
Enterococcus faecium [2] = assay: Antimicrobial activity against Streptococcus faecium after 15 to 17 hrs by turbidity assay; assay type: functional; settings: read-out: ED50 (the source's name)
In short: (§1)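 S. faecium (ATCC 8043), washed and resuspended in saline to 100 Klett units, then diluted 10-fold as inoculum. Test compound was added to basal medium with deoxythymidine (7 μM final) or folic acid (4.53 nM final). Incubation was 15-17 h at 37 °C. Growth was taken as the turbidity change before versus after incubation, read on a Klett colorimeter with a red filter (640-700 nm).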

[3] = Antiviral activity against HSV1 CL101 infected in African green monkey Vero cells assessed as inhibition of plaque formation at 200 uM after 40 hrs relative to control; assay type: functional, Herpes simplex virus (type 1 / strain CL101); settings: Human alphaherpesvirus 1, Vero
CCRF S-180 [4] = assay: Cytotoxicity against mouse S180 cells at 5 uM after 18 to 42 hrs relative to control; assay type: functional
[5] = Retention time of the compound by liquid chromatography; assay type: physicochemical
In short: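 Reverse-phase HPLC with a methanol-water gradient, separating uronic acids from the parent pyrimidine bases and nucleosides.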

[6] = Competitive inhibition of HSV-1 pyrimidine deoxythymidine kinase using 2-[14C]deoxythymidine as substrate; design: species or system Human alphaherpesvirus 1
In short: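 HSV-1 encoded pyrimidine deoxyribonucleoside kinase, purified from LMTK⁻ cells. Assay at 37 °C in 50 mM Tris pH 7.8 with 3 mM ATP·Mg²⁺, 0.3 mg/mL BSA, 0.3 mM 2-mercaptoethanol and 2% glycerol. Substrate was varied [2-¹⁴C]deoxythymidine plus analogue. Reaction was started with enzyme; aliquots were taken over time and phosphorylated product measured. Ki came from double-reciprocal plots.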

L1210 = assay: Inhibition of deoxythymidylate synthetase in mouse L1210 cells at 250 uM; assay type: cell-based
Lacticaseibacillus casei = assay: Inhibition of Lactobacillus casei deoxythymidylate synthetase at 250 uM
Enterococcus faecium [7] = assay: Antimicrobial activity against Streptococcus faecium assessed as growth inhibition at 400 uM after 15 to 17 hrs by turbidity assay in presence of 4.53 nM folic acid; assay type: functional; in short: as §1
Enterococcus faecium [8] = assay: Antimicrobial activity against Streptococcus faecium assessed as growth inhibition at 400 uM after 15 to 17 hrs by turbidity assay in presence of 7 uM deoxythymidine; assay type: functional; in short: as §1
[9] = Antiviral activity against HSV1 CL101 infected in African green monkey Vero cells assessed as inhibition of plaque formation at 50 uM after 40 hrs relative to control; assay type: functional, Herpes simplex virus (type 1 / strain CL101); settings: Human alphaherpesvirus 1, Vero
Enterococcus faecium [10] = assay: Antimicrobial activity against Streptococcus faecium assessed as concentration required for maximum growth inhibition after 15 to 17 hrs by turbidity assay; assay type: functional; in short: as §1
[11] = Antiviral activity against HSV1 CL101 infected in African green monkey Vero cells assessed as inhibition of plaque formation at 10 uM after 40 hrs relative to control; assay type: functional, Herpes simplex virus (type 1 / strain CL101); settings: Human alphaherpesvirus 1, Vero
CCRF S-180 [12] = assay: Cytotoxicity against mouse S180 cells at 400 uM after 18 to 42 hrs relative to control; assay type: functional
[13] = Antiviral activity against HSV1 CL101 infected in African green monkey Vero cells assessed as inhibition of plaque formation at 400 uM after 40 hrs relative to control; assay type: functional, Herpes simplex virus (type 1 / strain CL101); settings: Human alphaherpesvirus 1, Vero
[14] = Antiviral activity against HSV1 CL101 infected in African green monkey Vero cells assessed as inhibition of plaque formation at 0.1 uM after 40 hrs relative to control; assay type: functional, Herpes simplex virus (type 1 / strain CL101); settings: Human alphaherpesvirus 1, Vero
CCRF S-180 [15] = assay: Cytotoxicity against mouse S180 cells at 0.001 uM after 18 to 42 hrs relative to control; assay type: functional
[16] = Antiviral activity against HSV1 CL101 infected in African green monkey Vero cells assessed as inhibition of plaque formation at 40 uM after 40 hrs relative to control; assay type: functional, Herpes simplex virus (type 1 / strain CL101); settings: Human alphaherpesvirus 1, Vero

## Cc1cn([C@H]2C[C@H](O)[C@@H](CO)O2)c(=O)[nH]c1=O [DOXRIBTIMINE]
[1]
  pKa: 9.8
Enterococcus faecium [2]
  EC50: 11 µM

## Nc1ccn([C@@H]2O[C@H](CO)[C@@H](O)[C@@H]2O)c(=O)n1 [CYTARABINE]
[3]
  inhibition at 200 µM: 91%
CCRF S-180 [4]
  inhibition at 5 µM: 98%
[5]
  Retention_time: 2.07 min

## CC(=O)O[C@H]1C[C@H](n2cc(I)c(=O)[nH]c2=O)O[C@@H]1C#N
[6]
  Ki: 18 µM

## Nc1nc(=O)n([C@H]2C[C@H](O)[C@@H](C(=O)O)O2)cc1Br
[5]
  Retention_time: 3.05 min

## CC(=O)O[C@H]1C[C@H](n2cc(C)c(=O)[nH]c2=O)O[C@@H]1CO
[6]
  Ki: 58 µM

## Nc1nc(=O)n([C@H]2C[C@H](O)[C@@H](C(=O)O)O2)cc1I
[5]
  Retention_time: 3.35 min

## NC(=O)[C@H]1O[C@@H](n2ccc(O)nc2=O)C[C@@H]1O (stereo in doubt; 19) [listing 1 of 2 here]
L1210
  inhibition: inactive
Lacticaseibacillus casei
  inhibition: inactive

## COC(=O)[C@H]1O[C@@H](n2cc(Br)c(=O)[nH]c2=O)C[C@@H]1O
[6]
  Ki: 2.9 µM

## O=c1[nH]c(=O)n([C@H]2C[C@H](O)[C@@H](CO)O2)cc1I [IDOXURIDINE]
Enterococcus faecium [7]
  inhibition (INH): 71%
[6]
  Ki: 0.2 µM
Enterococcus faecium [8]
  inhibition (INH): 12%
[9]
  inhibition at 50 µM: 99.7%
[5]
  Retention_time: 14.41 min

## Nc1nc(=O)n([C@H]2C[C@H](O)[C@@H](CO)O2)cc1I [IBACITABINE]
[5]
  Retention_time: 19.87 min

## Nc1ccn([C@H]2C[C@H](O)[C@@H](CO)O2)c(=O)n1 [DOXECITINE]
Enterococcus faecium [2]
  EC50: 50 µM

## NC(=O)[C@H]1O[C@@H](n2ccc(O)nc2=O)C[C@@H]1O (stereo in doubt)
Enterococcus faecium [10]
  Activity: 600 µM
[6]
  Ki: 310 µM

## O=C(O)[C@H]1O[C@@H](n2cc(F)c(=O)[nH]c2=O)C[C@@H]1O [RIBOFURANURONIC ACID]
L1210
  inhibition: inactive
Lacticaseibacillus casei
  inhibition: inactive

## O=C(O)[C@H]1O[C@@H](n2cc(I)c(O)nc2=O)C[C@@H]1O
[6]
  Ki: 4.2 µM
[5]
  Retention_time: 2.97 min

## O=c1[nH]cc(Br)c(=O)[nH]1 [5-BROMOURACIL]
[5]
  Retention_time: 7.69 min

## O=c1[nH]c(=O)n([C@H]2C[C@H](O)[C@@H](CO)O2)cc1Br [BROXURIDINE]
[11]
  inhibition at 10 µM: 99.6%
Enterococcus faecium [7]
  inhibition (INH): 91%
[6]
  Ki: 0.2 µM
Enterococcus faecium [8]
  inhibition (INH): 76%
[5]
  Retention_time: 12.16 min

## COC(=O)[C@H]1O[C@@H](n2cc(C)c(=O)[nH]c2=O)C[C@@H]1O
[6]
  Ki: 4 µM

## Cc1cn([C@H]2C[C@H](O)[C@@H](C(=O)O)O2)c(=O)[nH]c1=O [5'-CARBOXY THYMIDINE]
[6]
  Ki: 5.4 µM

## Nc1ccn([C@@H]2O[C@H](C(=O)O)[C@@H](O)[C@@H]2O)c(=O)n1
Enterococcus faecium [7]
  inhibition (INH): 0%
CCRF S-180 [12]
  inhibition at 400 µM: 76%
[13]
  inhibition at 400 µM: 0%
Enterococcus faecium [8]
  inhibition (INH): 0%
[5]
  Retention_time: 2.56 min

## Nc1nc(=O)n([C@H]2C[C@H](O)[C@@H](CO)O2)cc1Br
[5]
  Retention_time: 16.53 min

## O=c1[nH]c(=O)n([C@H]2C[C@H](O)[C@@H](CO)O2)cc1F [FLOXURIDINE]
Enterococcus faecium [7]
  inhibition (INH): 95%
[14]
  inhibition at 0.1 µM: 88%
CCRF S-180 [15]
  inhibition at 0.001 µM: 95%
[6]
  Ki: 1.5 µM
Enterococcus faecium [8]
  inhibition (INH): 96%
[5]
  Retention_time: 7.93 min

## O=c1[nH]cc(F)c(=O)[nH]1 [FLUOROURACIL]
[5]
  Retention_time: 5.29 min

## O=C(O)[C@H]1O[C@@H](n2ccc(=O)[nH]c2=O)C[C@@H]1O
[6]
  Ki: 500 µM

## O=c1[nH]cc(I)c(=O)[nH]1
[5]
  Retention_time: 8.85 min

## N#C[C@H]1O[C@@H](n2cc(I)c(O)nc2=O)C[C@@H]1O
Enterococcus faecium [7]
  inhibition (INH): 14%
CCRF S-180 [12]
  inhibition at 400 µM: 0%
[13]
  inhibition at 400 µM: 74%
[6]
  Ki: 1.3 µM
Enterococcus faecium [8]
  inhibition (INH): 0%

## N#C[C@H]1O[C@@H](n2cc(F)c(=O)[nH]c2=O)C[C@@H]1O
L1210
  inhibition: inactive
Lacticaseibacillus casei
  inhibition: inactive
[6]
  Ki: 75 µM

## O=c1[nH]c(=O)n([C@H]2C[C@H](O)[C@@H](CF)O2)cc1I
[6]
  Ki: 1.5 µM

## CC(=O)O[C@H]1C[C@H](n2cc(Br)c(=O)[nH]c2=O)O[C@@H]1C(N)=O
[6]
  Ki: 192 µM

## NC(=O)[C@H]1O[C@@H](n2cc(I)c(O)nc2=O)C[C@@H]1O
Enterococcus faecium [7]
  inhibition (INH): 28%
[16]
  inhibition at 40 µM: 78%
CCRF S-180 [12]
  inhibition at 400 µM: 0%
[13]
  inhibition at 400 µM: 96%
[6]
  Ki: 1 µM
Enterococcus faecium [8]
  inhibition (INH): 0%

## COC(=O)[C@H]1O[C@@H](n2ccc(=O)[nH]c2=O)C[C@@H]1O
[6]
  Ki: 500 µM

## O=C(O)[C@H]1O[C@@H](n2cc(Br)c(O)nc2=O)C[C@@H]1O
[6]
  Ki: 2.7 µM
[5]
  Retention_time: 2.56 min

## Cc1cn([C@H]2C[C@H](O)[C@@H](C(N)=O)O2)c(=O)[nH]c1=O
[6]
  Ki: 1.6 µM

## CC(=O)O[C@H]1C[C@H](n2cc(I)c(=O)[nH]c2=O)O[C@@H]1C(N)=O
[6]
  Ki: 20 µM

## CC(=O)O[C@H]1C[C@H](n2cc(F)c(=O)[nH]c2=O)O[C@@H]1C(N)=O
[6]
  Ki: 960 µM

## NC(=O)[C@H]1O[C@@H](n2cc(F)c(=O)[nH]c2=O)C[C@@H]1O
L1210
  inhibition: inactive
Lacticaseibacillus casei
  inhibition: inactive
[6]
  Ki: 18 µM

## COC(=O)[C@H]1O[C@@H](n2cc(F)c(O)nc2=O)C[C@@H]1O
Enterococcus faecium [7]
  inhibition (INH): 0%
L1210
  inhibition: inactive
Lacticaseibacillus casei
  inhibition: inactive
CCRF S-180 [12]
  inhibition at 400 µM: 32%
[13]
  inhibition at 400 µM: 0%
[6]
  Ki: 410 µM
Enterococcus faecium [8]
  inhibition (INH): 0%

## CC(=O)O[C@H]1C[C@H](n2cc(Br)c(=O)[nH]c2=O)O[C@@H]1C#N
[6]
  Ki: 28 µM

## NC(=O)[C@H]1O[C@@H](n2cc(Br)c(O)nc2=O)C[C@@H]1O
Enterococcus faecium [7]
  inhibition (INH): 0%
[16]
  inhibition at 40 µM: 42%
CCRF S-180 [12]
  inhibition at 400 µM: 0%
[13]
  inhibition at 400 µM: 92%
[6]
  Ki: 0.8 µM
Enterococcus faecium [8]
  inhibition (INH): 0%

## N#C[C@H]1O[C@@H](n2cc(Br)c(=O)[nH]c2=O)C[C@@H]1O
[6]
  Ki: 1.8 µM

## NC(=O)[C@H]1O[C@@H](n2ccc(O)nc2=O)C[C@@H]1O (stereo in doubt; 19) [listing 2 of 2 here]
Enterococcus faecium [7]
  inhibition (INH): 22%
CCRF S-180 [12]
  inhibition at 400 µM: 0%
Enterococcus faecium [2]
  EC50: 200 µM
Enterococcus faecium [10]
  Activity: 600 µM
[13]
  inhibition at 400 µM: 0%
Enterococcus faecium [8]
  inhibition (INH): 71%

## COC(=O)[C@H]1O[C@@H](n2cc(I)c(=O)[nH]c2=O)C[C@@H]1O
[6]
  Ki: 1.5 µM

## O=c1ccn([C@H]2C[C@H](O)[C@@H](CO)O2)c(=O)[nH]1 [DEOXYURIDINE]
[1]
  pKa: 9.3
Enterococcus faecium [2]
  EC50: 37 µM
[6]
  Ki: 9.5 µM
